The values that follow come from ChEMBL document CHEMBL4145525, “Machine learning prioritizes synthesis of primaquine ureidoamides with high antimalarial activity and attenuated cytotoxicity” (Eur J Med Chem, 2018).

One series has as its system Plasmodium falciparum. In words: Antiplasmodial activity against erythrocytic stage of Plasmodium falciparum NF54 assessed as reduction in [3H]hypoxanthine incorporation after 48 hrs by liquid scintillation counting method. The class given is functional, organism-based. In short, it runs like this: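 Asexual blood-stage NF54 grown in hypoxanthine-free RPMI 1640 with HEPES, NaHCO3, neomycin and Albumax, using washed human A+ erythrocytes at 2.5% hematocrit and 0.3% parasitemia. Compounds were made as 10 mg/ml DMSO stocks and run as eleven 3-fold dilutions, 100 to 0.002 µg/ml. Incubation at 37 °C in 4% CO2, 3% O2, 93% N2. After 48 h, 0.5 µCi 3H-hypoxanthine was added for a further 24 h, then harvested and scintillation counted. IC50 by linear interpolation of sigmoidal curves; averages of 2–3 independent experiments.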

A further series concerns L6. Put plainly: Cytotoxicity against rat L6 cells assessed as reduction in cell viability after 70 hrs by Alamar blue assay. The class given is cell-based. The settings on record: L6, 70 h. In short, it runs like this:
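L6 rat skeletal myoblasts were plated at 4000 cells/well in RPMI 1640 with L-glutamine and 10% FBS. Eleven 3-fold drug dilutions, 100 to 0.002 µg/ml. After 70 h, Alamar Blue was added for 2 h and fluorescence read (ex 536 nm, em 588 nm). IC50 by linear interpolation from sigmoid dose-inhibition curves.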
On the technique in general: Alamar Blue is a resazurin reagent that responds to reducing activity.

The nature of series [1]: Selectivity index, ratio of IC50 for rat L6 cells to IC50 for erythrocytic stage of Plasmodium falciparum NF54. The class given is toxicity. The settings on record: read-out: Ratio IC50. In short, it runs like this: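 Ratio of the L6 cytotoxicity IC50 to the IC50 against P. falciparum NF54.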
Series [2] concerns NCI-H460. In words: Cytotoxicity against human NCI-H460 cells assessed as growth inhibition after 72 hrs by MTT assay. The class given is cell-based. As to conditions: NCI-H460, 72 h. In outline:
(§1)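 Monolayers grown in DMEM or RPMI-1640 with 10% FBS, 2 mM L-glutamine and penicillin/streptomycin at 37 °C, 5% CO2. Seeded at 2×10^4–4×10^4 cells/well and attached for 24 h. Five serial 10-fold dilutions added, final DMSO <0.2%. MTT read-out at 72 h; percentage growth calculated. IC50 by linear interpolation between concentrations bracketing 50% growth; at least two biological replicates.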

Series [3] relates to MCF7. Put plainly: Cytotoxicity against human MCF7 cells assessed as growth inhibition after 72 hrs by MTT assay. The class given is cell-based. As to conditions: MCF7, 72 h. In outline: as §1
(Tetrazolium assays rely on reduction of a dye to a coloured formazan, in cell work by metabolically active cells.)

Another series deals with A2780. Put plainly: Cytotoxicity against human A2780 cells assessed as growth inhibition after 72 hrs by MTT assay. The class given is cell-based. As to conditions: A2780, 72 h. In short, it runs like this:
as §1

Series [4] concerns NCI-H460. In words: Cytotoxicity against human NCI-H460 cells assessed as growth inhibition at 10 uM cotreated with G6PD inhibitor 6-AN after 72 hrs by MTT assay. The settings on record: nci-h460, 72 h. The class given is cell-based. In outline:
(§2)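 Adherent cells seeded at 2×10^4–4×10^4 cells/well and left 24 h, then treated with compound alone or together with 6-aminonicotinamide (always 10 µM, used to mimic G6PD deficiency). Final DMSO <0.2%. Growth measured by MTT after 72 h and expressed as percentage growth relative to untreated cells.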

Series [5] relates to MCF7. Put plainly: Cytotoxicity against human MCF7 cells assessed as growth inhibition at 10 uM cotreated with G6PD inhibitor 6-AN after 72 hrs by MTT assay. The class given is cell-based. As to conditions: mcf7, 72 h. In short, it runs like this: as §2
A further series relates to SW-620. In words: Cytotoxicity against human SW620 cells assessed as growth inhibition after 72 hrs by MTT assay. The class given is cell-based. As to conditions: SW-620, 72 h. In short, it runs like this:
as §1

Another series has as its system HCT-116. Put plainly: Cytotoxicity against human HCT116 cells assessed as growth inhibition after 72 hrs by MTT assay. The class given is cell-based. The settings on record: HCT-116, 72 h. In outline: (§3)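 Cells cultured in DMEM or RPMI-1640 with 10% FBS, 2 mM L-glutamine and antibiotics at 37 °C, 5% CO2. Seeded at 2×10^4–4×10^4 cells/well and attached for 24 h before five serial 10-fold compound dilutions, final DMSO <0.2%. MTT at 72 h. IC50 interpolated between the two concentrations flanking 50% growth inhibition; single experiment.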

In the next series the test system is HL-60. In words: Cytotoxicity against human HL60 cells assessed as growth inhibition after 72 hrs by MTT assay. The class given is cell-based. As to conditions: HL-60, 72 h.
The subject of a further series is K562. Put plainly: Cytotoxicity against human K562 cells assessed as growth inhibition after 72 hrs by MTT assay. The class given is cell-based. The settings on record: K562, 72 h.
Another series relates to CAPAN-1. Put plainly: Cytotoxicity against human Capan1 cells assessed as growth inhibition after 72 hrs by MTT assay. The class given is cell-based. As to conditions: CAPAN-1, 72 h. In outline: as §3
The nature of series [6]: Cytotoxicity against human MCF7 cells assessed as cell growth at 10 uM after 72 hrs by MTT assay relative to control. The class given is cell-based. The settings on record: read-out: Activity. In outline:
as §2

Series [7] is described as follows: Cytotoxicity against human MCF7 cells assessed as cell growth at 10 uM cotreated with G6PD inhibitor 6-AN after 72 hrs by MTT assay relative to control. The class given is cell-based. In outline:
as §2

The nature of series [8]: Safety index, ratio of compound IC50 to primaquine IC50 for rat L6 cells. The class given is ADME, cell-based. The settings on record: read-out: Ratio IC50.

The term IC50 denotes the concentration at which inhibition is half-maximal. With `COc1ccc(C(=NNC(=O)NCCCC(C)Nc2cc(OC)cc3cccnc23)c2ccc(OC)cc2)cc1` (stereo unspecified), the IC50 in the series on Plasmodium falciparum was 2.3 to 2.4 µM; with L6, greater than 180 µM; with NCI-H460 [2] it was greater than 100 µM; with MCF7 [3], 2.8 to 3 µM; with A2780 it was 1 µM. For the same compound, the selectivity ratio in [1] stood at 78.3. Moreover, the “growth inhibition (GI)” value with NCI-H460 [4] and in the series on MCF7 [5] was “Toxic” each time.
With `COc1cc(NC(C)CCCNC(=O)NC(CC(C)C)C(=O)NC(c2ccccc2)c2ccccc2)c2ncccc2c1` (stereo unspecified), the IC50 with Plasmodium falciparum is 3.4 µM; with L6, greater than 170 µM; in the series with NCI-H460 [2] it was greater than 100 µM; in the series on MCF7 [3] it was greater than 100 µM; in the series with SW-620, greater than 100 µM; with A2780, 36 µM. Moreover, the half-inhibitory concentration (IC50) in the series on HCT-116, in the series on HL-60, with K562 and with CAPAN-1 was greater than 100 µM in each case. The selectivity ratio in series [1] is greater than 50. Also, the “growth inhibition (GI)” value in the series on NCI-H460 [4] and with MCF7 [5] was “Non-Toxic” throughout.
As for `COc1cc(NC(C)CCCNC(=O)NNC(=O)NCCNC(c2ccccc2)(c2ccccc2)c2ccccc2)c2ncccc2c1` (stereo unspecified), the half-maximal inhibitory concentration (IC50) in the series with Plasmodium falciparum was 1.2 µM; in the series with L6 it was greater than 100 µM; in the series with NCI-H460 [2], 3 µM; in the series on MCF7 [3], 3 µM; with A2780 it was 1 µM. Also, the selectivity ratio in series [1] was greater than 83.3. Besides, the “growth inhibition (GI)” value in the series on NCI-H460 [4] and with MCF7 [5] was “Toxic” throughout.
`COc1cc(NC(C)CCCNC(=O)NC(C(=O)NC(c2ccccc2)c2ccc(Cl)cc2)c2ccccc2)c2ncccc2c1` (stereo unspecified): the IC50 in the series with Plasmodium falciparum is 3 µM; in the series on L6 it was greater than 160 µM; in the series with NCI-H460 [2], greater than 100 µM; with MCF7 [3] it was greater than 100 µM; with SW-620 it was greater than 100 µM; with A2780, greater than 100 µM. Moreover, the IC50 in the series on HCT-116, in the series on HL-60, in the series on K562 and in the series with CAPAN-1 was greater than 100 µM in each case. The selectivity ratio in series [1] was greater than 53.3. Moreover, the “growth inhibition (GI)” value in the series with NCI-H460 [4] and in the series with MCF7 [5] was “Non-Toxic” in each case.
For the compound `COc1cc(NC(C)CCCN)c2ncccc2c1` (stereo unspecified) [PRIMAQUINE PHOSPHATE], the IC50 with Plasmodium falciparum stood at 1.5 µM; with L6 it was 59.5 µM; in the series with NCI-H460 [2], 10 µM; in the series on MCF7 [3], 5 µM; with SW-620 it was 14 µM; in the series on A2780 it was 5 µM. Besides, the IC50 in the series on HCT-116 stood at 44.2 µM; in the series with HL-60, 11.4 µM; with K562, 12 µM; in the series on CAPAN-1 it was 14.2 µM. Besides, the selectivity ratio in [1] came to 39.7. Also, in series [6], the viability at 72 h, 10 µM worked out at 25%.
Turning to `COc1cc(NC(C)CCCNC(=O)NC(C(=O)Nc2ccc(Br)cc2)c2ccc(Cl)cc2)c2ncccc2c1` (stereo unspecified), the IC50 was 3.2 µM in the series with Plasmodium falciparum; 54 µM in the series with L6; 52 µM with NCI-H460 [2]; 16 µM in the series with MCF7 [3]; 32 µM in the series with SW-620; greater than 100 µM in the series with HCT-116. Besides, the IC50 in the series with HL-60, in the series with K562 and in the series with CAPAN-1 was greater than 100 µM each time. In addition, the selectivity ratio in series [1] amounted to 16.9.
Turning to `COc1ccc(C(=NNC(=O)NNC(=O)NCCCC(C)Nc2cc(OC)cc3cccnc23)c2ccc(OC)cc2)cc1` (stereo unspecified), the IC50 was 1.9 to 2.2 µM in the series on Plasmodium falciparum; 136 µM with L6; 5 µM in the series with NCI-H460 [2]; 0.9 to 1 µM in the series with MCF7 [3]; 0.06 µM in the series with A2780. In series [1], the selectivity ratio is 61.9. Further, the “growth inhibition (GI)” value in the series on NCI-H460 [4] and with MCF7 [5] was “Toxic” in each case.
With `COc1cc(NC(C)CCCNC(=O)NC(C(=O)NC(c2ccccc2)c2ccc(Cl)cc2)c2ccc(Cl)cc2)c2ncccc2c1` (stereo unspecified), the IC50 with Plasmodium falciparum is 1.8 µM; with L6, greater than 150 µM; in the series with NCI-H460 [2] it was greater than 100 µM; in the series on MCF7 [3] it was greater than 100 µM; in the series with SW-620, greater than 100 µM; in the series on A2780 it was 14 µM. Besides, the half-maximal inhibitory concentration (IC50) with HCT-116, with HL-60, with K562 and in the series on CAPAN-1 was greater than 100 µM in each case. In addition, the selectivity ratio was greater than 83.3 in series [1] and 2.5 in [8]. Moreover, the viability at 72 h, 10 µM is 93% in series [6] and 76% in [7]. In addition, the “growth inhibition (GI)” value in the series on NCI-H460 [4] is given as “Non-Toxic”.
With `COc1cc(NC(C)CCCNC(=O)NC(C(=O)NC(c2ccccc2)c2ccccc2)c2ccc(Cl)cc2)c2ncccc2c1` (stereo unspecified), the half-inhibitory concentration (IC50) is 1.4 µM in the series with Plasmodium falciparum; greater than 160 µM in the series with L6; greater than 100 µM in the series with NCI-H460 [2]; greater than 100 µM in the series with MCF7 [3]; 6 µM in the series on SW-620; greater than 100 µM in the series with A2780. Further, the IC50 with HCT-116, in the series with HL-60, in the series with K562 and with CAPAN-1 was greater than 100 µM throughout. For the same compound, the selectivity ratio in [1] is greater than 114; in series [8] it was 2.7. For the same compound, the figures for the viability at 72 h, 10 µM in series [6] and in [7] were 80% and 65%, respectively.
Take `COc1cc(NC(C)CCCNC(=O)NC(C(=O)N(C)C(c2ccccc2)c2ccccc2)c2ccccc2)c2ncccc2c1` (stereo unspecified): the IC50 in the series on Plasmodium falciparum was 6.5 µM; with L6, greater than 140 µM; in the series with NCI-H460 [2], 64 µM; in the series on MCF7 [3], greater than 100 µM; with SW-620 it was greater than 100 µM; with HCT-116 it was greater than 100 µM. Also, the IC50 with HL-60, with K562 and in the series on CAPAN-1 was greater than 100 µM each time. Also, the selectivity ratio in series [1] is greater than 21.5.
